The term kcat/Km denotes the turnover number divided by the Michaelis constant. A word on the Vmax: it is the top rate of the reaction or transport when substrate is in excess. One may read the Km as the concentration of substrate that gives half-maximal velocity. One may read the kcat as the maximal rate divided by the concentration of active sites.

Substrate in data set [1]: O=C(O)CC(=O)C(=O)O
Kind of data set: Binding affinity to Mycobacterium tuberculosis wild type CitA expressed in Escherichia coli cells assessed as Kcat/Km by Michaelis-Menten analysis. An outline of the steps:
(§1)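 His-tagged CitA (wild type or variant) was expressed in E. coli, purified by cobalt affinity and size exclusion, then dialysed against 20 mM Tris pH 8.0. Activity was measured by DTNB (300 μM) thiol detection of released CoA at 412 nm, with OAA and AcCoA substrates and 10 nM enzyme, in 50 mM Tris pH 8.0 at 25 °C. A no-enzyme control was run. Triplicate runs were fitted to Michaelis–Menten.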

Substrate in data set [2]: O=C(O)CC(=O)C(=O)O
In words: Binding affinity to Mycobacterium tuberculosis wild type CitA expressed in Escherichia coli cells assessed as Vmax by Michaelis-Menten analysis. The procedure, abridged:
as §1

Substrate in data set [3]: O=C(O)CC(=O)C(=O)O
Kind of data set: Binding affinity to Mycobacterium tuberculosis wild type CitA expressed in Escherichia coli cells assessed as apparent Km by Michaelis-Menten analysis. The procedure, abridged:
as §1

Substrate in data set [4]: O=C(O)CC(=O)C(=O)O
Kind of data set: Binding affinity to Mycobacterium tuberculosis wild type CitA expressed in Escherichia coli cells assessed as catalytic constant by Michaelis-Menten analysis. An outline of the steps: as §1

B1: Putative citrate synthase 2 (Mycobacterium tuberculosis), P9WPD3 (protein)
chain: MTVVPENFVPGLDGVVAFTTEIAEPDKDGGALRYRGVDIEDLVSQRVTFGDVWALLVDGNFGSGLPPAEPFPLPIHSGDVRVDVQAGLAMLAPIWGYAPLLDIDDATARQQLARASVMALSYVAQSARGIYQPAVPQRIIDECSTVTARFMTRWQGEPDPRHIEAIDAYWVSAAEHGMNASTFTARVIASTGADVAAALSGAIGAMSGPLHGGAPARVLPMLDEVERAGDARSVVKGILDRGEKLMGFGHRVYRAEDPRARVLRAAAERLGAPRYEVAVAVEQAALSELRERRPDRAIETNVEFWAAVVLDFARVPANMMPAMFTCGRTAGWCAHILEQKRLGKLVRPSAIYVGPGPRSPESVDGWERVLTTA
B1: in data set [1], the kcat/Km was determined as 400000 M⁻¹ s⁻¹. Moreover, the Vmax in data set [2] stood at 3.4 µM/min. The Km in data set [3] amounted to 14.3 µM. Moreover, the kcat in data set [4] came out at 5.67 s⁻¹.

These data come from ChEMBL document CHEMBL5257161, “Mycobacterium tuberculosis CitA activity is modulated by cysteine oxidation and pyruvate binding” (RSC Med Chem, 2023).
